T cruzi repl: blocks replication of Trypanosoma cruzi | T. cruzi beta-gal in NIH3T3, luminescence, 90 h | inhibition, % (test concentration not listed) | 1.4% of 300,000 active | AID 1885;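 active = mean inhibition across valid replicates above about 55%, limit read from the data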;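 also: signal also drops with host cell toxicity which is not excluded here; higher percent means less beta-gal luminescence so fewer parasites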
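Assay system: NIH/3T3 fibroblasts plus reporter T. cruzi. Amount: NIH/3T3 cells, 5,000 per well. Buffer or medium: DMEM, 2% fetal bovine serum. Doses: compound pinned at 50 nL/well, DMSO. Schedule: ≥90 h infection period, 3 h prior cell attachment. Signal: luminescent β-galactosidase signal after 60 min lysis. Read-out: parasite load inhibition, %.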
CendR NRP1 mod: alters CendR peptide binding to human NRP-1; inhibition, % at 25 µM; O14786; 0.85% of 360,000 active; FAM-RPARPAR peptide binding to NRP-1, fluorescence polarization;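 active = inhibition or corrected inhibition above about 18%, plus a signal ratio from 0.5 to 1.5, limit read from the data, passing the limit was not always enough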
Target sequence (O14786 whole entry, looked up): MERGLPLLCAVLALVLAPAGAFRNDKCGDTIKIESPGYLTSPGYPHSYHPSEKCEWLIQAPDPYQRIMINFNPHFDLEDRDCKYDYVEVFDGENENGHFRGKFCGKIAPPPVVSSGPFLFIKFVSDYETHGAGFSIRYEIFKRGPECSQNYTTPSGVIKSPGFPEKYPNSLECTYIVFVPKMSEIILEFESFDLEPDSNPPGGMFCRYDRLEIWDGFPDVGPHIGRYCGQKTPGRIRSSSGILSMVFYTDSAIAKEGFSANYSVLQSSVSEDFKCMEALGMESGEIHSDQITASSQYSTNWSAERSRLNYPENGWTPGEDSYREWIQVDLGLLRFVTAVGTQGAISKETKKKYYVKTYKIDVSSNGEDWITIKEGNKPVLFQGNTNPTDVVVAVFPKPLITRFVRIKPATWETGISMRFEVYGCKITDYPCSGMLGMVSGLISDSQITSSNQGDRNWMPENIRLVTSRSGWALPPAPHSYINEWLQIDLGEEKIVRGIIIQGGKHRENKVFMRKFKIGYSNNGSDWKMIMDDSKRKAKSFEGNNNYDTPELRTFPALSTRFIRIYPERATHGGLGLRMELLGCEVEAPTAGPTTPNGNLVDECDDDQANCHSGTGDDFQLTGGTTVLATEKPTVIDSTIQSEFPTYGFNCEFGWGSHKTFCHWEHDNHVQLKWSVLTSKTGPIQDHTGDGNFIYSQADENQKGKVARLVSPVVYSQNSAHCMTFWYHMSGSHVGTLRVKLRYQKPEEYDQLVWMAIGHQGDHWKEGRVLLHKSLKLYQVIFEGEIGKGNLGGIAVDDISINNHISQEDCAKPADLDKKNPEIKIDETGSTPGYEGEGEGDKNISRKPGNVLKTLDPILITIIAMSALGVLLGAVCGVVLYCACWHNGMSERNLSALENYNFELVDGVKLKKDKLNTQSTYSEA
V-ATPase pHluor: yeast V-ATPase proton transport regulation by pHLuorin. S. cerevisiae, pHLuorin cytosolic pH fluorescence. response, % at 10 µM. 0.37% of 350,000 active. AID 504577; in the data active = response mostly above about 7.3%, no sharp cut-off; inactive = mostly below about 5.4%; also: actives read high
Yeast superoxide: lowers age-related superoxide in aged yeast cells. superoxide response (% of plate mean), % at 10 µM. 0.18% of 330,000 active. S. cerevisiae aged cells, superoxide DHE fluorescence; hits give low values;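 active = superoxide response under a set limit, about three screen SD below normal, cut at about 65% in these data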;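 also: yeast aged for seven days with compound at 30 °C before DHE staining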
AI-2 QS mod: Vibrio harveyi AI-2 quorum sensing modulation | Vibrio harveyi JMH597 AI-2 luminescence/OD600 ratio, 9 h; hits give low values; strain lacks LuxN and CqsS sensors; 0 = neutral-control median | activity change, % at 7.5 µM | 0.4% of 300,000 active | AID 2094; in the data active = activity change below about -75%, passing the limit was not always enough;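 also: luminescence divided by OD600 gain over 9 h not by final OD600 alone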
HIF activator: HIF pathway transcriptional activation | U2OS HRE-luciferase reporter, luminescence; normalized: DMSO 0%, desferrioxamine 100% | 0.32% of 300,000 active | activation, % at 7.5 µM (by protocol);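 active = mean activation of at least 10% of the iron chelator positive control signal, with at least half of replicates also reaching 10%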
Hits are given with their value; – = inactive; · = no result given. An excerpt weighted towards active compounds, which were near 3% of everything screened.

SMILES | T cruzi repl | CendR NRP1 mod | V-ATPase pHluor | Yeast superoxide | AI-2 QS mod | HIF activator
Cc1c(CC(=O)O)c(=O)oc2c(C)c3occ(-c4ccccc4)c3cc12 | – | 45 | – | – | – | –
CC1(OC(=O)c2ccco2)C(=O)C=C2C=C(C3CC3)OC=C2C1=O (centres undefined) | – | – | – | – | – | –
CN1/C(=C/C(=S)NC(=O)C2(C)CC2(Cl)Cl)C(C)(C)c2ccccc21 (centres undefined) | 55 | – | – | – | – | –
Cn1c(N/N=C/c2cc3ccccc3nc2Cl)nc2ccccc21 | – | – | – | – | – | 22
O=C(c1ccc(F)c(S(=O)(=O)N2CCOCC2)c1)N1CCc2ccccc21 | – | – | – | – | – | –
CCCn1ncc(CN2CCC(C(=O)Nc3cccc(-c4cccc(F)c4)c3)CC2)c1C | 57.3 | – | – | – | – | –
COc1ccc(C)cc1NC(=O)CSc1nnc2ccc(-c3cccnc3)nn12 | – | – | – | – | – | –
Cc1ccc(F)c([C@H]2[C@@H]3C=CCC[C@@]3(C)C(=O)N2Cc2ccccc2)c1 | – | 28 | – | – | – | –
COc1cccc(C(=O)C2CCCN(Cc3ccc(OC)c(Cn4cncn4)c3)C2)c1 (centres undefined) | 57.7 | – | – | – | – | –
c1ccc(CSc2ncccn2)cc1 | – | – | – | – | – | ·
CC(=O)C1=NN(c2ccccc2)C(c2cccs2)N1c1ccc(N(C)C)cc1 (centres undefined) | 54.5 | – | – | – | · | –
CCOCc1cc(CN2CCC(n3nccc3NC(=O)C3CC3)CC2)ccc1OC | – | – | – | · | – | –
FC(F)(F)c1ccc(CSc2ccccn2)cc1 | – | – | – | – | – | 10.0
O=C(Nc1ccccc1)c1c(F)c(F)c(F)c(F)c1F | – | – | – | – | – | –
O=C1CCN(Cc2ccc(Br)cc2)CCN1[C@H](CO)c1ccccc1 | – | – | – | – | – | –
CCN(CC)S(=O)(=O)c1ccc(S(=O)(=O)N(Cc2ccccn2)Cc2ccco2)cc1 | – | – | – | – | – | ·
COc1ccc(NC(=O)c2cccc(-c3ccc(O)cc3)c2)cn1 | – | 41 | – | – | · | –
Cc1ccc(-c2cc([C@H]3[C@@H]4C=CCC[C@@]4(C)C(=O)N3Cc3ccccc3)ccc2F)cc1 | – | – | – | – | – | –
O=[N+]([O-])c1ccc(Cc2ccncc2)cc1 | – | 26 | – | – | – | –
C=CCn1c(SCC(=O)Nc2ccc(C(=O)OCC)cc2)nnc1-c1cccs1 | – | – | – | – | – | –
Cc1ccccc1NC(=O)CN1CCCC1 | · | – | · | · | · | ·
CCCOc1ccc(OCCOCCN2CCc3ccccc3C2)cc1 | 71 | – | – | – | – | –
COc1cc(C(=O)N/N=C(\C)c2ccccn2)cc(OC)c1OC | – | – | – | · | – | –
O=C(N=Nc1c(O)[nH]c2ccc(Br)cc12)c1cc(-c2cccs2)nc2ccccc12 | 56.4 | – | – | · | – | –
Cc1ccc(Nc2cc(C)nn2-c2nc(C)cc(=O)[nH]2)cc1 | 56 | – | – | – | -160 | 216
SMILES | T cruzi repl | CendR NRP1 mod | V-ATPase pHluor | Yeast superoxide | AI-2 QS mod | HIF activator
CCC(CC)COC(=O)C(C#N)c1nc2ccccc2nc1N1CCN(CC)CC1 (centres undefined) | 55 | – | – | – | – | –
CC1(C)S[C@@H]2C(C(=O)OCc3ccccc3)NC(=O)N2C1C(=O)OCc1ccccc1 (some centres undefined) | – | 34 | – | – | – | –
COc1cc(/C=C2\CC/C(=C\c3cc(OC)c(OC)c(OC)c3)C2=O)cc(OC)c1OC | – | – | – | – | – | –
Cc1ccc(NC(=O)COC(=O)CCc2c(C)nc3ncnn3c2C)cc1C | · | 24 | – | – | · | ·
CCc1ccc2nc(N(CCCN(C)C)C(=O)c3ccc(S(=O)(=O)N4CCCc5ccccc54)cc3)sc2c1 | 61 | – | – | – | – | –
C=CCNC(=O)C1CC(=O)N(c2ccc(OCC(=O)N3CCCC3)cc2)C1 (centres undefined) | – | – | – | – | – | –
CC(C)Sc1nc2c([nH]1)c(=N)ncn2Cc1ccccc1 | – | – | – | – | – | –
O=C(O)CSc1sc(=S)sc1SCC(=O)O | – | – | – | – | – | –
Cc1ccc(CN2CCN(/N=C/c3ccc(Cl)c([N+](=O)[O-])c3)CC2)cc1 | 62 | – | – | – | – | –
O=C1CCCCN1CCC(=O)N1CCCC(N2CCN(c3cccc(Cl)c3)CC2)C1 (centres undefined) | – | 25 | – | – | – | –
COc1cc(CNCc2cccc3ccccc23)cc(OC)c1 | – | – | – | – | – | –
CCOC(=O)c1sc(NC(=O)c2ccco2)nc1C | · | – | – | – | – | ·
CCC(NC(=O)NNC(=O)c1ccncc1)(C(F)(F)F)C(F)(F)F | – | – | – | – | – | –
CN(C(=O)c1ccno1)c1nnc(-c2cnccn2)s1 | – | – | – | – | – | –
COc1ccc(CNC(=O)Nc2ccc(OC)cc2)cc1 | – | – | – | – | – | –
O=C(CSC1=NNC(c2ccccn2)S1)Nc1ccc(C(F)(F)F)cc1 (centres undefined) | – | – | – | – | – | 25.3
COc1cc([C@@H]2c3cc4c(cc3[C@@H](NC3CCN(Cc5ccccc5)CC3)[C@H]3COC(=O)[C@H]23)OCO4)cc(OC)c1O | – | · | · | · | – | 15
CCc1ccc(NCc2nc(-c3ccccc3)no2)cc1 | – | – | – | – | -95.6 | –
O=C(CCNC(=O)c1ccc(Br)cc1)Nc1ccccc1N1CCOCC1 | – | – | – | – | – | –
CCCCC(=O)Nc1ccc(C(=O)N2CCC(C(=O)OCC)CC2)cc1 | – | – | – | – | – | –
COc1ccc(OC)c(N/C(N)=N/c2nc(C)cc(C)n2)c1 | – | – | – | – | – | –
Cc1cc([N+](=O)[O-])cc(/C=N/n2c(C)nc3ccccc3c2=O)c1O | – | – | – | – | – | –
COC(=O)c1ccccc1NC(=O)CN1CCN(C(=O)c2ccco2)CC1 | – | – | – | – | – | –
C/C(Cl)=C/CSc1nn2c(=O)c3ccccc3nc2s1 | – | 26 | – | – | – | –
O=C(CNC1CCCC1)Nc1ccc(S(=O)(=O)N2CCCCC2)cc1 | – | – | – | – | – | –
O=C(Nc1cccc([N+](=O)[O-])c1)C12CC3CC(C1)CC(n1cnc([N+](=O)[O-])n1)(C3)C2 | 64 | – | – | – | – | –
COc1cc(/C=N/NC(=O)c2cncc(Br)c2)cc([N+](=O)[O-])c1O | – | – | – | – | -202 | –
C/C(=N\NC(=O)c1cc(-c2ccc(C)s2)nc2ccccc12)c1cccnc1 | – | – | – | – | – | –
O=C(NCc1ccco1)c1ccc2c(c1)CCO2 | – | – | – | – | – | –
CC(=O)Nc1ccc(S(=O)(=O)N(C#N)c2nc(N(C)C)nc(N(C)C)n2)cc1 | – | – | – | – | – | –

Screening data from PubChem BioAssay.
